This is an account of results in ChEMBL document CHEMBL2176901, “Pyrrolo[3,4-h]quinolinones a new class of photochemotherapeutic agents” (Bioorg Med Chem, 2011).

What all share (format): functional, cell-based
For assay [1], the system named is HL-60. Put plainly: Phototoxicity in 2.5 J/cm'2 UV-A irradiated human HL60 cells after 72 hrs by MTT assay. The settings on record: HL-60, light or radiation study. Summed up: (§1)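 HL-60 and Jurkat (8×10³/well, RPMI-1640) and MCF-7, LoVo, NCTC-2544 (5×10³/well; DMEM or Ham's F12) preincubated 18 h at 37 °C, 5% CO₂. Compound in DMSO diluted in HBSS pH 7.2, 30 min at 37 °C, then UV-A at 2.5 or 3.75 J/cm². Medium replaced, 72 h incubation, MTT read-out. IC50 as mean ± SEM of three experiments.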

Assay [2] deals with HL-60. Put plainly: Phototoxicity in 3.75 J/cm'2 UV-A irradiated human HL60 cells after 72 hrs by MTT assay. To be noted: HL-60, light or radiation study. Summed up: as §1
(In general: Tetrazolium assays rely on reduction of a dye to a coloured formazan, in cell work by metabolically active cells.)

Assay [3] has as its system Jurkat. The experiment in a line: Phototoxicity in 2.5 J/cm'2 UV-A irradiated human Jurkat cells after 72 hrs by MTT assay. The settings on record: light or radiation study. Summed up: as §1
For assay [4], the system named is Jurkat. The experiment in a line: Phototoxicity in 3.75 J/cm'2 UV-A irradiated human Jurkat cells after 72 hrs by MTT assay. To be noted: light or radiation study. Summed up:
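Jurkat cells (8 × 10³/well) in RPMI-1640 with 10% FBS, held 18 h at 37 °C, 5% CO2. Compound stock in DMSO was diluted in HBSS pH 7.2 and added for 30 min at 37 °C. Cells were UV-A irradiated (lamp mainly 365 nm, 4.0 mW/cm²), then returned to medium for 72 h. MTT readout. IC50 is the mean ± SEM of three experiences.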

In assay [5] the test system is MCF7. Put plainly: Phototoxicity in 2.5 J/cm'2 UV-A irradiated human MCF7 cells after 72 hrs by MTT assay. To be noted: MCF7, light or radiation study. Summed up:
as §1

Assay [6] concerns MCF7. The experiment in a line: Phototoxicity in 3.75 J/cm'2 UV-A irradiated human MCF7 cells after 72 hrs by MTT assay. To be noted: MCF7, light or radiation study. Summed up: (§2)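 Seeded at 5 × 10³ cells/well with 10% FBS: MCF-7 and NCTC-2544 in DMEM, LoVo in Ham's F12. Pre-incubated 18 h at 37 °C, 5% CO2. Compound (DMSO stock diluted in HBSS pH 7.2) was applied for 30 min at 37 °C, then UV-A irradiation (mainly 365 nm, 4.0 mW/cm²). Medium was restored for 72 h before MTT. IC50 is the mean ± SEM of three experiences.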

For assay [7], the system named is LoVo. Put plainly: Phototoxicity in 2.5 J/cm'2 UV-A irradiated human LoVo cells after 72 hrs by MTT assay. To be noted: light or radiation study. An outline of the steps: as §1
In assay [8] the test system is LoVo. The experiment in a line: Phototoxicity in 3.75 J/cm'2 UV-A irradiated human LoVo cells after 72 hrs by MTT assay. To be noted: light or radiation study. Summed up: as §2
A short description of assay [9]: Phototoxicity in 2.5 J/cm'2 UV-A irradiated human NCTC-2544 cells after 72 hrs by MTT assay. To be noted: NCTC-2544, light or radiation study. An outline of the steps: as §1
Assay [10] can be described thus: Phototoxicity in 3.75 J/cm'2 UV-A irradiated human NCTC-2544 cells after 72 hrs by MTT assay. The settings on record: NCTC-2544, light or radiation study. An outline of the steps:
as §2

What is called IC50 is the concentration that inhibits the measured activity by half. Low values mean greater potency, high ones weaker potency. With `CCOC(=O)c1[nH]c(C)c2c1CCc1cc(S(=O)(=O)c3ccccc3)c(=O)n(C)c1-2`, the IC50 in the assay on HL-60 [1] was > 20 µM; in the assay with HL-60 [2], 5.8 µM; in the assay with Jurkat [3], > 20 µM; in the assay on Jurkat [4] it was 12.5 µM; in the assay on MCF7 [5] it was > 20 µM; in the assay with MCF7 [6], > 20 µM. Moreover, the IC50 is > 20 µM in the assay on LoVo [7], 13.2 µM with LoVo [8], > 20 µM in [9] and > 20 µM in assay [10].

Regarding `COc1nc2c(cc1S(=O)(=O)c1ccccc1)CCc1cn(Cc3ccccc3)cc1-2`, the half-maximal inhibitory concentration (IC50) stood at 8.3 µM in the assay with HL-60 [1]; 7.3 µM with HL-60 [2]; 8.5 µM with Jurkat [3]; 6.3 µM in the assay with Jurkat [4]; 10 µM with MCF7 [5]; 7.5 µM with MCF7 [6]. Besides, the IC50 was 9.9 µM in the assay on LoVo [7], 8.7 µM in the assay on LoVo [8], 15.3 µM in assay [9] and 9.6 µM in [10].

Take `Cn1c2c(cc(S(=O)(=O)c3ccccc3)c1=O)CCc1cn(-c3ccccc3)cc1-2`: the concentration for half-maximal inhibition (IC50) with HL-60 [1], with HL-60 [2], in the assay on Jurkat [3], in the assay with Jurkat [4], in the assay on MCF7 [5] and in the assay with MCF7 [6] was > 20 µM in each case. The IC50 (in the assay with LoVo [7]; with LoVo [8]; in assay [9]; in [10]) was > 20 µM in each case.

On to `Cc1c2c(cn1C)CCc1cc(S(=O)(=O)c3ccccc3)c(=O)[nH]c1-2`, for which the IC50 in the assay with HL-60 [1], in the assay on HL-60 [2], in the assay with Jurkat [3], with Jurkat [4], in the assay on MCF7 [5] and in the assay on MCF7 [6] was > 20 µM in each case. Besides, the IC50 (in the assay on LoVo [7]; in the assay on LoVo [8]; in assay [9]; in assay [10]) was > 20 µM throughout.

`Cc1c2c(c(C(=O)O)n1Cc1ccccc1)CCc1cc(S(=O)(=O)c3ccccc3)c(=O)[nH]c1-2`: the IC50 in the assay with HL-60 [1], in the assay with HL-60 [2], with Jurkat [3], in the assay with Jurkat [4], with MCF7 [5] and in the assay on MCF7 [6] was > 20 µM throughout. In addition, the IC50 (with LoVo [7]; in the assay on LoVo [8]; in assay [9]; in [10]) was > 20 µM each time.

With `O=c1[nH]c2c(cc1S(=O)(=O)c1ccccc1)CCc1cn(Cc3ccccc3)cc1-2`, the IC50 in the assay on HL-60 [1] was > 20 µM; with HL-60 [2] it was 14.5 µM; with Jurkat [3], > 20 µM; in the assay on Jurkat [4] it was > 20 µM; with MCF7 [5], > 20 µM; in the assay with MCF7 [6], > 20 µM. Moreover, the IC50 (in the assay with LoVo [7]; with LoVo [8]; in assay [9]; in assay [10]) was > 20 µM each time.

For the compound `CCOC(=O)c1c2c(c(C)n1C)-c1[nH]c(=O)c(S(=O)(=O)c3ccccc3)cc1CC2`, the half-inhibitory concentration (IC50) was 3.6 µM in the assay on HL-60 [1]; 1.8 µM in the assay with HL-60 [2]; 2 µM with Jurkat [3]; 1.4 µM with Jurkat [4]; 10 µM in the assay on MCF7 [5]; 5.1 µM in the assay on MCF7 [6]. Further, the concentration for half-maximal inhibition (IC50) in the assay with LoVo [7] was determined as 7.9 µM; in the assay with LoVo [8], 4 µM; in [9], 10.1 µM; in [10], 6.2 µM.

Turning to `CCOC(=O)c1c2c(c(C)n1Cc1ccccc1)-c1c(cc(S(=O)(=O)c3ccccc3)c(=O)n1C)CC2`, the IC50 with HL-60 [1] is 5.4 µM; with HL-60 [2], 2.6 µM; in the assay with Jurkat [3], 2.9 µM; in the assay with Jurkat [4] it was 1.3 µM; in the assay on MCF7 [5] it was > 20 µM; in the assay on MCF7 [6], 14.4 µM. Also, the IC50 in the assay with LoVo [7] was 12.1 µM; in the assay with LoVo [8] it was 8.7 µM; in assay [9] it was > 20 µM; in assay [10], 14.3 µM.

With `Cn1cc2c(c1)-c1c(cc(S(=O)(=O)c3ccccc3)c(=O)n1C)CC2`, the IC50 in the assay on HL-60 [1], in the assay with HL-60 [2], with Jurkat [3], in the assay with Jurkat [4], in the assay on MCF7 [5] and in the assay on MCF7 [6] was > 20 µM in each case. Also, the concentration for half-maximal inhibition (IC50) (in the assay with LoVo [7]; in the assay with LoVo [8]; in [9]; in assay [10]) was > 20 µM each time.

In the case of `Cn1c2c(cc(S(=O)(=O)c3ccccc3)c1=O)CCc1cn(Cc3ccccc3)cc1-2`, the IC50 with HL-60 [1] was determined as 4.4 µM; in the assay on HL-60 [2], 2.8 µM; in the assay on Jurkat [3] it was 3.6 µM; with Jurkat [4], 2.5 µM; in the assay on MCF7 [5], 6.6 µM; in the assay on MCF7 [6] it was 3.7 µM. Moreover, the IC50 was found to be 3.9 µM with LoVo [7], 2.8 µM with LoVo [8], 8.2 µM in assay [9] and 5.8 µM in assay [10].

On to `CCOC(=O)c1[nH]c(C)c2c1CCc1cc(S(=O)(=O)c3ccccc3)c(=O)[nH]c1-2`, for which the IC50 with HL-60 [1] was 13.7 µM; with HL-60 [2] it was 9.1 µM; with Jurkat [3], 18 µM; in the assay with Jurkat [4], 10 µM; with MCF7 [5] it was > 20 µM; in the assay with MCF7 [6] it was > 20 µM. In addition, the IC50 with LoVo [7] was 17.5 µM; in the assay on LoVo [8], 13.6 µM; in assay [9], > 20 µM; in assay [10] it was 15 µM.

For the compound `Cc1c2c(c(C(=O)O)n1C)CCc1cc(S(=O)(=O)c3ccccc3)c(=O)[nH]c1-2`, the IC50 in the assay on HL-60 [1], in the assay on HL-60 [2], in the assay with Jurkat [3], with Jurkat [4], in the assay on MCF7 [5] and in the assay with MCF7 [6] was > 20 µM each time. Also, the IC50 (in the assay with LoVo [7]; in the assay with LoVo [8]; in assay [9]; in assay [10]) was > 20 µM in each case.

As for `Cn1cc2c(c1)-c1[nH]c(=O)c(S(=O)(=O)c3ccccc3)cc1CC2`, the IC50 in the assay on HL-60 [1] is > 20 µM; with HL-60 [2] it was 5.6 µM; in the assay with Jurkat [3], > 20 µM; in the assay with Jurkat [4], > 20 µM; with MCF7 [5] it was > 20 µM; with MCF7 [6], > 20 µM. Also, the IC50 (in the assay with LoVo [7]; with LoVo [8]; in assay [9]; in assay [10]) was > 20 µM throughout.

In the case of `Cc1[nH]c(C(=O)O)c2c1-c1[nH]c(=O)c(S(=O)(=O)c3ccccc3)cc1CC2`, the IC50 in the assay on HL-60 [1], in the assay on HL-60 [2], in the assay with Jurkat [3], in the assay with Jurkat [4], with MCF7 [5] and in the assay on MCF7 [6] was > 20 µM each time. Further, the concentration for half-maximal inhibition (IC50) (with LoVo [7]; in the assay with LoVo [8]; in assay [9]; in [10]) was > 20 µM in each case.

Regarding `O=c1ccc2ccc3occc3c2o1` [ANGELICIN], the IC50 is 4 µM in the assay on LoVo [7], 1.1 µM with LoVo [8], 4.2 µM in assay [9] and 0.9 µM in assay [10].

For `O=c1[nH]c2c(cc1S(=O)(=O)c1ccccc1)CCc1cn(-c3ccccc3)cc1-2`, the concentration for half-maximal inhibition (IC50) was 12.2 µM in the assay with HL-60 [1]; 8 µM in the assay with HL-60 [2]; > 20 µM with Jurkat [3]; 7.4 µM with Jurkat [4]; > 20 µM in the assay on MCF7 [5]; > 20 µM in the assay on MCF7 [6]. The IC50 (in the assay on LoVo [7]; with LoVo [8]; in assay [9]; in assay [10]) was > 20 µM throughout.
